# Measured values from ChEMBL document CHEMBL4043182, “On the synthesis of quinone-based BODIPY hybrids: New insights on antitumor activity and mechanism of action in cancer cells” (Bioorg Med Chem Lett, 2017).
# Activity calls are given as the source filed them. The rule behind the calls is not given here.
# What was measured:
# L929 [1] = assay: Cytotoxicity against mouse L929 cells after 24 hrs in presence of GSH-OEt by MTT assay; type: cell-based; conditions: L929, 24 h
# How it was run: (§1)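 24 h MTT exposure (0.04–40.92 µM in 0.1% DMSO), with or without co-treatment with GSH ethyl ester (15 mM) to gauge the ROS contribution. MTT was 0.5 mg/mL for 3 h, with formazan dissolved in DMSO and absorbance at 595 nm expressed as % of control. Triplicate, repeated at least three times.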
# HCT-116 [2] = assay: Induction of oxidative stress in human HCT116 cells assessed as total GSH levels at 5 uM treated 24 hrs post NAC addition measured after 24 hrs by spectrophotometric analysis (reference value: 3.74 +/- 0.55 microg/mg); type: functional
# L929 [3] = assay: Induction of lipid peroxidation in mouse L929 cells assessed as increase in MDA levels at 2.5 to 10 uM treated 24 hrs post NAC addition measured after 24 hrs by TBARS assay; type: cell-based; conditions: l929, 24 h
# How it was run: (§2)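 TBARS: cells were exposed 24 h, with or without 24 h prior 5 mM NAC, and lysed in Tris-HCl. Lysate was heated with TCA/0.25 M HCl and 6.7 mg/mL TBA for 15 min at 100 °C, centrifuged, and read at 532 nm. Hydrolyzed tetramethoxypropane served as standard, with values normalized to protein. H2O2 (10 µM) was the positive control. Three independent experiments in triplicate; ANOVA/Tukey.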
# SF-295 [4] = assay: Cytotoxicity against human SF295 cells after 24 hrs in presence of GSH-OEt by MTT assay; type: functional, cell-based; conditions: SF-295, 24 h; how it was run: as §1
# [5] = Selective index, ratio of IC50 for mouse L929 cells to IC50 for human MDA-MB-435 cells
# How it was run: (§3)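 Selectivity index is the ratio of the IC50 in a non-cancer murine line (V79 or L929) to the IC50 in the cancer line. […] MTT was 0.5 mg/mL for 3 h, formazan dissolved in DMSO and read at 595 nm as % of control. IC50s were derived by nonlinear regression; triplicate, at least three repeats.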
# PC-3 [6] = assay: Cytotoxicity against human PC3 cells after 24 hrs in presence of GSH-OEt by MTT assay; type: functional, cell-based; conditions: PC-3, 24 h; how it was run: as §1
# SF-295 [7] = assay: Geno-toxicity in human SF295 cells assessed as induction of DNA damage at 2.5 to 10 uM after 24 hrs in absence of NAC by alkaline comet assay; type: functional, cell-based
# How it was run: (§4)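 Alkaline comet assay after 24 h at 2.5, 5 and 10 µM, with or without 24 h pretreatment with 5 mM NAC. Cells were trypsinized and embedded in 0.75% low-melting agarose, then lysed at pH 10, 4 °C, ≥1 h. DNA was unwound 20 min at pH >13 and electrophoresed 20 min at 25 V, 300 mA (0.86 V/cm), then stained with ethidium bromide. 100 cells (2 slides) were scored in classes 0–4 for a damage index. Mean ± SEM, three independent experiments in triplicate.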
# PC-3 [8] = assay: Induction of lipid peroxidation in human PC3 cells assessed as increase in MDA levels at 2.5 to 10 uM after 24 hrs in absence of NAC by TBARS assay; type: functional, cell-based; how it was run: as §2
# [9] = Drug uptake in lysosomes of human PC3 cells at 5 uM after 10 mins by LysoTracker Red dye-based confocal microscopic analysis; type: ADME, cell-based; conditions: pc-3, 10 min
# How it was run: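 PC3 cells were grown in DMEM with 10% FBS, antibiotics and 2 mM L-glutamine at 37 °C, 5% CO2. Cells were incubated with compound (5 µM) plus LysoTracker Red or MitoTracker Red for 10 min at 37 °C. Live cells were imaged in phenol red-free DMEM by confocal microscopy with a 40X oil objective, exciting at 488 nm (compound) and 543 nm (tracker dyes).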
# V79 = assay: Antiproliferative activity against chinese hamster V79 cells after 72 hrs by MTT assay; type: cell-based; conditions: Cricetulus griseus, V79, 72 h
# How it was run: (§5)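 MTT reduction: cancer lines plated at 0.7×10^5 to 0.3×10^6 cells/well, V79 and L929 fibroblasts at 0.5×10^5 cells/well. Compounds in DMSO (0.1%) were given for 24 h at 0.04–40.92 µM or 72 h at 0.04–8.19 µM. Fresh medium with 0.5 mg/mL MTT was added for 3 h, then formazan was dissolved in DMSO and read at 595 nm as % of control. IC50 came from nonlinear regression with 95% CI. Doxorubicin (0.001–1.06 µM) was the positive control. Triplicate, ≥3 repeats.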
# PC-3 [10] = assay: Antiproliferative activity against human PC3 cells after 72 hrs by MTT assay; type: functional, cell-based; conditions: PC-3, 72 h; how it was run: as §5
# HCT-116 [11] = assay: Induction of oxidative stress in human HCT116 cells assessed as total GSH levels at 5 uM after 24 hrs by spectrophotometric analysis (reference value: 3.74 +/- 0.55 microg/mg); type: functional
# [12] = Selectivity index, ratio of IC50 for mouse L929 cells to IC50 for human SF295 cells; type: functional; how it was run: as §3
# SF-295 [13] = assay: Induction of oxidative stress in human SF295 cells assessed as total intracellular thiol levels at 5 uM treated 24 hrs post NAC addition measured after 24 hrs by spectrophotometric analysis (reference value: 4.51 +/- 0.83 microg/mg); type: functional
# How it was run: (§6)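 Cells were pretreated 24 h with 5 mM NAC, then exposed 24 h to test compound at 5 µM. Controls received 0.1% DMSO. Extracts were prepared by sonication and HClO4 precipitation, then neutralized with KOH. Total glutathione was read by DTNB/glutathione reductase/NADPH rate at 412 nm. GSSG was measured after 4-vinylpyridine (0.1%, 1 h, RT) and GSH derived by difference. Values are normalized to protein, triplicates, three independent runs.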
# SF-295 [14] = assay: Induction of lipid peroxidation in human SF295 cells assessed as increase in MDA levels at 2.5 to 10 uM treated 24 hrs post NAC addition measured after 24 hrs by TBARS assay; type: functional, cell-based; how it was run: as §2
# L929 [15] = assay: Induction of oxidative stress in mouse L929 cells assessed as GSH to GSSG ratio at 5 uM after 24 hrs by spectrophotometric analysis (reference value: 3.55 +/- 0.51 microg/mg); type: cell-based; conditions: l929, 24 h
# HCT-116 [16] = assay: Induction of lipid peroxidation in human HCT116 cells assessed as increase in MDA levels at 2.5 to 10 uM treated 24 hrs post NAC addition measured after 24 hrs by TBARS assay; type: functional, cell-based; how it was run: as §2
# SW-620 = assay: Antiproliferative activity against human SW620 cells after 72 hrs by MTT assay; type: functional, cell-based; conditions: SW-620, 72 h; how it was run: as §5
# SF-295 [17] = assay: Induction of oxidative stress in human SF295 cells assessed as total GSSG levels at 5 uM treated 24 hrs post NAC addition measured after 24 hrs by spectrophotometric analysis (reference value: 1.31 +/- 0.55 microg/mg); type: functional; how it was run: as §6
# PC-3 [18] = assay: Geno-toxicity in human PC3 cells assessed as induction of DNA damage at 2.5 to 10 uM treated 24 hrs post NAC addition measured after 24 hrs by alkaline comet assay; type: functional, cell-based; how it was run: as §4
# HCT-116 [19] = assay: Induction of oxidative stress in human HCT116 cells assessed as total intracellular thiol levels at 5 uM after 24 hrs by spectrophotometric analysis (reference value: 5.02 +/- 0.91 microg/mg); type: functional
smiles,measurement,setting,value
CC1(C)OC2=C(C(=O)C(=O)c3ccccc32)C1n1cc(CNC2=[N+]3C(=C(c4ccccc4)c4ccc(Cl)n4[B-]3(F)F)C=C2)nn1 (stereo unspecified),IC50,L929 [1],12.4 µM
same,Activity,HCT-116 [2],3.71 µg/mg
same,Activity,L929 [3],Non-Toxic
same,IC50,SF-295 [4],9.81 µM
same,Ratio IC50,[5],1.1
same,IC50,PC-3 [6],15.8 µM
same,Activity,SF-295 [7],Active
same,Activity,PC-3 [8],Active
same,Drug uptake,[9],Metabolite_Notdetected
same,IC50,V79,0.65 µM
same,IC50,PC-3 [10],0.38 µM
same,Activity,HCT-116 [11],1.78 µg/mg
same,Ratio IC50,[12],3
same,Activity,SF-295 [13],4.72 µg/mg
same,Activity,SF-295 [14],inactive
same,Activity,L929 [15],0.33
same,Activity,HCT-116 [16],inactive
same,IC50,SW-620,0.68 µM
same,Activity,SF-295 [17],1.21 µg/mg
same,Activity,PC-3 [18],Active
same,Activity,HCT-116 [19],3.81 µg/mg
